Screening results from PubChem.
Rows were chosen to be rich in hits. Some 1.6% of all compounds tested hit in one or more screens of this group.
UHRF1 binding = UHRF1 methyl-DNA binding inhibition. Q96T88. UHRF1 binding to methylated oligo, TR-FRET. inhibition, % at 4.4 µM. 370,000 tested, 0.75% active. AID 687016; in the data active means inhibition above about 21%;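 further: UHRF1 SRA domain binding a hemimethylated CpG hairpin DNA probe; 0% = median of test compound wells and 100% = reference inhibitor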
Target sequence (Q96T88 whole entry, looked up, the tested form may be a part): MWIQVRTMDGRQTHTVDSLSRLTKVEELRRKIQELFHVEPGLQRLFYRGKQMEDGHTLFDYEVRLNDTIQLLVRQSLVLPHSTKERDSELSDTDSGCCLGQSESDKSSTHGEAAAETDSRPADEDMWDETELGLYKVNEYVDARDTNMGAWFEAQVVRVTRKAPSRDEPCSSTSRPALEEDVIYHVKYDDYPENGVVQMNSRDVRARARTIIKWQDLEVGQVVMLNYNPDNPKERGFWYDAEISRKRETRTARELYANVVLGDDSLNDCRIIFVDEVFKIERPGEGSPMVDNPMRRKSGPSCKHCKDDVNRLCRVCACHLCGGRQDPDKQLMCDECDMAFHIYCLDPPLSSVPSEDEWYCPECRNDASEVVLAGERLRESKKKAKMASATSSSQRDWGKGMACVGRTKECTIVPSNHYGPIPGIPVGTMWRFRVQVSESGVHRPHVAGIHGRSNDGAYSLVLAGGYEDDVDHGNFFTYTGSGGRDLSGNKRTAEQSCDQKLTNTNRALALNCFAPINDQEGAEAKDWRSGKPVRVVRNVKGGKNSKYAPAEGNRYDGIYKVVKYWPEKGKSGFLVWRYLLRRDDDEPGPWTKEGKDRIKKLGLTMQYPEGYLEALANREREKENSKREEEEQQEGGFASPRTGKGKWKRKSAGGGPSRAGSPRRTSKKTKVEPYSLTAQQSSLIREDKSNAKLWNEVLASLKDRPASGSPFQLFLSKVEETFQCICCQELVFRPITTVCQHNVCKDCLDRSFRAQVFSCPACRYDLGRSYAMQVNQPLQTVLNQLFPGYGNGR
TDP2 absorb = TDP2 (human) inhibition, absorbance primary screen; inhibition, % at 12.8 µM; 370,000 tested, 0.34% active; O95551; AID 720702; recombinant TDP2, T5PNP hydrolysis, p-nitrophenol absorbance 415 nm;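 active means inhibition above the mean of all tested compounds plus 3 SD, set per campaign, cut at about 25% in these data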;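 further: 0% = DMSO with enzyme and 100% = buffer with substrate but no TDP2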
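Read-out basis: percent inhibition. System: recombinant human TDP2. Buffer or medium: Mg2+-containing Tris-HCl buffer, pH 7.5. Repeats: single replicate. Timing: reaction 2 h, 37 °C. Benchmarks: high control without enzyme, low control DMSO plus TDP2. Probe or stimulus: 5 mM T5PNP. Doses: 12.8 µM only. Measured by: epi absorbance of p-nitrophenol freed from T5PNP by hydrolysis.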
LEDGF integ inh = blocks HIV-1 LEDGF/p75-dependent DNA integration; 370,000 tested, 0.64% active; inhibition, % at 3.7 µM; TR-FRET IN-LEDGF/p75 DNA integration, Eu/Cy5; AID 743269;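 active means inhibition above the screen-wide mean plus 3 SD, cut at about 13% in these data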;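 further: signal is the Cy5 over europium emission ratio at 671 and 618 nm; 0% = plate median of compound wells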
MBD2 DNA inh = blocks human MBD2 binding to methylated DNA. Q9UBB5. TR-FRET, MBD2 binding to methylated oligonucleotide. inhibition, % at 4.4 µM. 370,000 tested, 0.31% active; in the data active means inhibition above about 13%
Starred values were filed as active, the others as inactive.

SMILES	UHRF1 binding	TDP2 absorb	LEDGF integ inh	MBD2 DNA inh
Cc1c(NC(=O)c2ccco2)cccc1-c1nc2cccnc2s1	-1	3	2	-5
CCC1CCCCN1C(=O)n1ncc(C(O)(c2ccccc2)c2ccccc2)n1 (configuration not stated)	3	3	0	2
COc1ccc(OC)c(/C=N\Nc2nccs2)c1	-5	3	-2	3
Cc1ccc(C(=O)NNC(=O)C(C)Sc2nc(N)cc(N)n2)cc1 (configuration not stated)	21*	-4	0	8
N#CCC[C@@H]1CC[C@]2(CCCN(Cc3ccc(Br)cc3)C2)O1	2	-7	-1	7
CN(C(=O)COC(=O)c1cccc(S(=O)(=O)N2CCCCCC2)c1)c1ccccc1	0	-2	-2	-3
CCOC(=O)C1=C(COC(=O)[C@@H](NC(=O)c2cccc(C)c2)C(C)C)NC(=O)NC1C (some centres not stated)	21*	-3	-2	3
COC(=O)[C@]12C[C@H](CC(=O)N3CCSCC3)C(=O)N(CCc3ccc(OC)c(OC)c3)C1=C[C@H](C(C)C)O[C@@H]2C1CC1	1	0	1	-5
Cc1ccc(NC(=S)NC(=O)CC2CC(C)(C)OC2=O)cc1 (configuration not stated)	62*	-5	-3	3
C/C(=N/NC(=O)Cc1cccs1)c1cccc([N+](=O)[O-])c1	-2	0	3	-6
CCOC(=O)[C@]12CCCCC/C=C\1N(CCc1ccc(Cl)cc1)C(=O)[C@H]2CC(=O)N1CCCCC1	1	1	-1	-2
N#Cc1ccc(Cn2ccc3ccc(-c4ccc5ccn(C(=O)C6CCC6)c5c4)cc32)cc1	-1	9	-2	-3
CC(C)C1Cc2c(sc(NC(=S)NC(=O)c3ccccc3)c2C#N)CO1 (configuration not stated)	-4	14	1	-2
Cc1ccc(-n2c(SCC(=O)Nc3ccc4c(c3)OCCO4)nnc2-c2cnccn2)cc1	-2	-5	1	1
COc1ccccc1/C=C/C=N/NC(=O)Cc1cccn1C	-7	8	4	-6
CN(C)c1ccc(C=c2c3ccccc3n3c2c2c([n+]3C)CCCC2)cc1	38*	4	-5	10
CN(Cc1cccc(F)c1)C(=O)C1CC(=O)N(c2ccc3c(c2)OCCO3)C1 (configuration not stated)	60*	1	-4	5
O=C(OCCCc1cc2ccccc2c(=O)o1)c1ccc(C(F)(F)F)cc1	-1	-4	-3	3
CCOP(=O)(OCC)c1nc(-c2cccc3ccccc23)oc1NCc1ccc(OC)cc1	24*	-20	6	9
Cc1ccc(S(=O)(=O)C(C#N)c2nc3ccccc3nc2N2CCCC2)cc1 (configuration not stated)	0	37*	7	2
CCC(C)N1CC(C(=O)O)CC1=O (configuration not stated)	-1	3	4	-1
O=C(Nc1ccc(F)cc1F)C1CCN(c2nnc(-n3cccc3)s2)CC1	0	8	4	1
c1ccc2c(c1)ccn1c(Cc3ccsc3)c(C3CCCCC3)nc21	21*	4	3	6
COc1ccc(NC(=O)CSCC(=O)N(C)CC(=O)Nc2c(C)cccc2C)cc1	3	-12	-6	11
Brc1ccc2nc(-c3ccco3)c(CC3CCCCC3)n2c1	12	5	16*	0
SMILES	UHRF1 binding	TDP2 absorb	LEDGF integ inh	MBD2 DNA inh
C[C@H]1C2CC(OC(=O)Nc3ccc(C(F)(F)F)cc3)C(C2)[C@H]2CCCCN21 (some centres not stated)	-2	5	2	-1
CCCC(=O)N1CCC[C@]2(CC[C@@H](CCC(=O)OCC)O2)C1	4	2	4	2
Cc1ccc(OC[C@@H](O)CN2CCC(C(O)(c3ccccc3)c3ccccc3)CC2)cc1	1	1	-1	3
Cc1cc(S(=O)(=O)N2CCCOC2CNC(=O)C(=O)NCc2ccco2)ccc1F (configuration not stated)	56*	-4	0	-4
CCSc1nccc(-c2nn(-c3ccc(C)cc3)ccc2=O)n1	5	-7	3	3
O=C(O)Cn1nnnc1SCC(=O)Nc1ccccc1F	26*	7	2	9
Cn1cnnc1SCC(=O)Nc1sc2c(c1C(N)=O)CCC2	25*	6	6	10
O=C(NCC1CC1)C1(S(=O)(=O)c2ccccc2)CC=CC1	-6	1	4	-2
CC1CN(C(=O)c2cc3c(=O)n4ccccc4nc3n2C)CC(C)O1 (configuration not stated)	27*	7	-2	0
Nc1cccc2cc(S(=O)(=O)O)ccc12	47*	27*	39*	6
CSc1ccccc1NC(=O)Cc1ccccc1	23*	-4	4	12
CCOC(=O)NC[C@@]1(C(=O)OC)CC(=O)N(Cc2ccc(Cl)cc2)[C@@H]1c1ccc(OC)cc1	0	1	3	3
FC(F)(F)c1cc(Cl)c2nc(-c3ccco3)c(Cc3ccccc3C(F)(F)F)n2c1	21*	6	8	5
Cc1c(NC(=O)c2ccc(Cl)nc2)cccc1-c1nc2cccnc2s1	22*	-1	3	10
c1ccc(Nc2nc(-c3ccccn3)cs2)cc1	1	-7	10	-6
COc1cccc(C(=O)Nc2ccccc2-c2ccccc2)c1	22*	-24	7	8
C=C(C)Cc1c(C)nc(-c2ccccc2)[nH]c1=O	0	2	1	1
C#CCCN([C@@H](CC(C)C)C(=O)OC)S(=O)(=O)c1ccccc1Br	-1	1	-2	4
CC1CCCCC1NC(=O)COC(=O)c1c2c(nc3ccccc13)/C(=C\c1ccco1)CC2 (configuration not stated)	20	-12	27*	7
Cc1cccc(N2CCN(c3ccc4cc(S(=O)(=O)N5CCCCC5)ccc4n3)CC2)c1C	23*	19	1	11
O=C(Cn1cc(COc2ccc(Br)cc2)nn1)c1ccc(O)cc1	9	1	-3	5
COc1cccc(/C=C2\Oc3cc(OCC(=O)N4CCCC4)ccc3C2=O)c1OC	-2	-3	-1	3
O=C(NCc1ccc(Cl)cc1)O[C@H]1CC[C@@]23CCCN2C(=O)CCC[C@H]3C1	2	-4	-2	-4
CCOc1cc(C(=O)NC(C)CC)cc(OCC)c1OCC (configuration not stated)	27*	-3	0	3
COc1cc(OC)cc(C2C(C#N)=C(N)Oc3n[nH]c(-c4cccnc4)c32)c1 (configuration not stated)	-8	7	-2	-4
SMILES	UHRF1 binding	TDP2 absorb	LEDGF integ inh	MBD2 DNA inh
Cc1ccc(NC(=O)CN2C(=O)S/C(=C/c3ccc(-c4cc(C(=O)O)ccc4C)o3)C2=O)cc1C	33*	1	9	8
COc1cc(Cl)c(C)cc1NC(=O)c1ccc(S(C)(=O)=O)cc1	24*	-4	1	7
Cc1nc(N(C)C)c2sc(=S)n(C)c2n1	27*	-1	-3	-1
CS(=O)(=O)N1CCc2cc(C(=O)N3CCN(c4ccccc4F)CC3)ccc21	23*	-5	4	5
Cn1c(=O)cc(OCC(=O)N2CCN(c3ccccc3Cl)CC2)c2ccccc21	19	4	1	-7
CCOC(=O)[C@@]12CCCC3=C1N(CCC3)C(=O)[C@H]2CC(=O)N1CCCCC1	-1	1	-1	-1
